Test results as given in ChEMBL document CHEMBL4373711, “Development of 3,5-Dinitrophenyl-Containing 1,2,4-Triazoles and Their Trifluoromethyl Analogues as Highly Efficient Antitubercular Agents Inhibiting Decaprenylphosphoryl-β-d-ribofuranose 2'-Oxidase” (J Med Chem, 2019).
In brackets after ≈: the same amount, converted by molar mass. Activity calls are given as the source filed them. The rule behind the calls is not given here.

What was measured:
[1] = system: Mycobacterium tuberculosis; experiment: Antimycobacterial activity against Mycobacterium tuberculosis H37Rv CNCTC My 331/88 after 14 days; format: functional; conditions: H37Rv CNCTC My 331/88, 336 h
How it was run: (§1)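 M. tuberculosis strains (H37Rv and clinical MDR/XDR isolates) tested by microdilution in Šula's semisynthetic medium. Compounds were dissolved in DMSO and tested at 32 to 0.03 µM in twofold steps. Inoculum was a 1.0 McFarland suspension diluted 10-3. Plates were incubated at 37 °C and read at 14 and 21 days.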

[2] = system: Mycobacterium tuberculosis; experiment: Antimycobacterial activity against Mycobacterium tuberculosis H37Rv CNCTC My 331/88 after 21 days; format: functional; conditions: H37Rv CNCTC My 331/88, 504 h; how it was run: as §1
Mycobacterium avium [3] = experiment: Antimycobacterial activity against Mycobacterium avium CNCTC My 330/88 after 14 days; format: functional; conditions: CNCTC My 330/88, 336 h
How it was run: (§2)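 M. avium was tested by microdilution in Šula's semisynthetic medium, with compounds dissolved in DMSO and serially diluted from 1000 down to 1. Inoculum was a 1.0 McFarland suspension diluted 10-5. Plates were incubated at 37 °C and read at 14 and 21 days. […] Isoniazid and rifampicin served as standards.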

Mycobacterium avium [4] = experiment: Antimycobacterial activity against Mycobacterium avium CNCTC My 330/88 after 21 days; format: functional; conditions: CNCTC My 330/88, 504 h; how it was run: as §2
Mycobacterium kansasii [5] = experiment: Antimycobacterial activity against Mycobacterium kansasii CNCTC My 235/80 after 7 days; format: functional; conditions: CNCTC My 235/80, 168 h
How it was run: (§3)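 Microdilution in Šula's semisynthetic medium; compounds in DMSO at 32–0.03 µM. Inoculum from 1.0 McFarland suspension diluted 10-4. […] Isoniazid and rifampicin as reference drugs.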

Mycobacterium kansasii [6] = experiment: Antimycobacterial activity against Mycobacterium kansasii CNCTC My 235/80 after 14 days; format: functional; conditions: CNCTC My 235/80, 336 h; how it was run: as §3
Mycobacterium kansasii [7] = experiment: Antimycobacterial activity against Mycobacterium kansasii CNCTC My 235/80 after 21 days; format: functional; conditions: CNCTC My 235/80, 504 h; how it was run: as §3
Mycobacterium kansasii [8] = experiment: Antimycobacterial activity against Mycobacterium kansasii 6509/96 after 7 days; format: functional; conditions: 6509/96, 168 h; how it was run: as §3
Mycobacterium kansasii [9] = experiment: Antimycobacterial activity against Mycobacterium kansasii 6509/96 after 14 days; format: functional; conditions: 6509/96, 336 h; how it was run: as §3
Mycobacterium kansasii [10] = experiment: Antimycobacterial activity against Mycobacterium kansasii 6509/96 after 21 days; format: functional; conditions: 6509/96, 504 h; how it was run: as §3
Staphylococcus aureus [11] = experiment: Antibacterial activity against Staphylococcus aureus subsp. aureus ATCC 29213 CCM 4223 at highest concentration measured after 24 to 48 hrs by alamar blue dye based broth microdilution assay; format: functional, organism-based
Staphylococcus aureus [12] = experiment: Antibacterial activity against methicillin-resistant Staphylococcus aureus subsp. aureus ATCC 43300 CCM 4750 at highest concentration measured after 24 to 48 hrs by alamar blue dye based broth microdilution assay; format: functional, organism-based
[13] = system: Staphylococcus epidermidis; experiment: Antibacterial activity against Staphylococcus epidermidis at highest concentration measured after 24 to 48 hrs by alamar blue dye based broth microdilution assay; format: functional, organism-based
Enterococcus faecalis = experiment: Antibacterial activity against Enterococcus faecalis ATCC 29212 CCM 4224 at highest concentration measured after 24 to 48 hrs by alamar blue dye based broth microdilution assay; format: functional, organism-based
Escherichia coli = experiment: Antibacterial activity against Escherichia coli ATCC 25922 CCM 3954 at highest concentration measured after 24 to 48 hrs by alamar blue dye based broth microdilution assay; format: functional, organism-based
Klebsiella pneumoniae = experiment: Antibacterial activity against Klebsiella pneumoniae at highest concentration measured after 24 to 48 hrs by alamar blue dye based broth microdilution assay; format: functional, organism-based
Serratia marcescens = experiment: Antibacterial activity against Serratia marcescens at highest concentration measured after 24 to 48 hrs by alamar blue dye based broth microdilution assay; format: functional, organism-based
Pseudomonas aeruginosa = experiment: Antibacterial activity against Pseudomonas aeruginosa ATCC 27853 CCM 3955 at highest concentration measured after 24 to 48 hrs by alamar blue dye based broth microdilution assay; format: functional, organism-based
Candida albicans = experiment: Antifungal activity against Candida albicans ATCC 24433 CCM 8320 at highest concentration measured after 24 to 48 hrs by alamar blue dye based broth microdilution assay; format: functional, organism-based
Pichia kudriavzevii = experiment: Antifungal activity against Candida krusei ATCC 6258 CCM8271 at highest concentration measured after 24 to 48 hrs by alamar blue dye based broth microdilution assay; format: functional, organism-based
Candida parapsilosis = experiment: Antifungal activity against Candida parapsilosis ATCC 22019 CCM 8260 at highest concentration measured after 24 to 48 hrs by alamar blue dye based broth microdilution assay; format: functional, organism-based
Candida tropicalis = experiment: Antifungal activity against Candida tropicalis ATCC 750 CCM 8264 at highest concentration measured after 24 to 48 hrs by alamar blue dye based broth microdilution assay; format: functional, organism-based
Aspergillus fumigatus = experiment: Antifungal activity against Aspergillus fumigatus ATCC 204305 at highest concentration measured after 24 to 48 hrs by alamar blue dye based broth microdilution assay; format: functional, organism-based
Aspergillus flavus = experiment: Antifungal activity against Aspergillus flavus CCM 8363 at highest concentration measured after 24 to 48 hrs by alamar blue dye based broth microdilution assay; format: functional, organism-based
Lichtheimia corymbifera = experiment: Antifungal activity against Lichtheimia corymbifera CCM 8077 at highest concentration measured after 24 to 48 hrs by alamar blue dye based broth microdilution assay; format: functional, organism-based
[14] = system: Trichophyton interdigitale; experiment: Antifungal activity against Trichophyton interdigitale ATCC 9533 CCM 8377 at highest concentration measured after 72 to 120 hrs by alamar blue dye based broth microdilution assay; format: functional

Compound	MIC99 [1] [µM]	MIC99 [2] [µM]	MIC99 (Mycobacterium avium [3]) [µM]	MIC99 (Mycobacterium avium [4]) [µM]	MIC99 (Mycobacterium kansasii [5]) [µM]	MIC99 (Mycobacterium kansasii [6]) [µM]	MIC99 (Mycobacterium kansasii [7]) [µM]	MIC99 (Mycobacterium kansasii [8]) [µM]	MIC99 (Mycobacterium kansasii [9]) [µM]	MIC99 (Mycobacterium kansasii [10]) [µM]	other results
CCn1c(SCc2cc([N+](=O)[O-])cc([N+](=O)[O-])c2)nnc1-c1ccccc1	2 (≈ 0.771 µg/mL)	4 (≈ 1.54 µg/mL)	250 (≈ 96.4 µg/mL)	250 (≈ 96.4 µg/mL)	2 (≈ 0.771 µg/mL)	2 (≈ 0.771 µg/mL)	4 (≈ 1.54 µg/mL)	2 (≈ 0.771 µg/mL)	4 (≈ 1.54 µg/mL)	4 (≈ 1.54 µg/mL)	–
CCNC(=S)NNC(=O)c1cc([N+](=O)[O-])cc([N+](=O)[O-])c1	> 32	> 32	1000 (≈ 313 µg/mL)	1000 (≈ 313 µg/mL)	> 32	> 32	> 32	> 32	> 32	> 32	–
Cc1ccc(-c2nnc(SCc3cc([N+](=O)[O-])cc(C(F)(F)F)c3)n2Cc2ccccc2)cc1	> 32	> 32	250 (≈ 121 µg/mL)	250 (≈ 121 µg/mL)	> 32	> 32	> 32	> 32	> 32	> 32	–
O=[N+]([O-])c1cc(CSc2nnc(-c3ccccc3)n2-c2ccccc2)cc([N+](=O)[O-])c1	4 (≈ 1.73 µg/mL)	4 (≈ 1.73 µg/mL)	> 1000	> 1000	2 (≈ 0.867 µg/mL)	4 (≈ 1.73 µg/mL)	8 (≈ 3.47 µg/mL)	2 (≈ 0.867 µg/mL)	4 (≈ 1.73 µg/mL)	8 (≈ 3.47 µg/mL)	–
O=[N+]([O-])c1cc(CSc2nnc(-c3ccc(O)cc3)n2Cc2ccccc2)cc([N+](=O)[O-])c1	16 (≈ 7.42 µg/mL)	16 (≈ 7.42 µg/mL)	250 (≈ 116 µg/mL)	250 (≈ 116 µg/mL)	8 (≈ 3.71 µg/mL)	16 (≈ 7.42 µg/mL)	16 (≈ 7.42 µg/mL)	8 (≈ 3.71 µg/mL)	16 (≈ 7.42 µg/mL)	16 (≈ 7.42 µg/mL)	Activity (Staphylococcus aureus [11]): inactive; Activity (Staphylococcus aureus [12]): inactive; Activity [13]: inactive; Activity (Enterococcus faecalis): inactive; Activity (Escherichia coli): inactive; Activity (Klebsiella pneumoniae): inactive; Activity (Serratia marcescens): inactive; Activity (Pseudomonas aeruginosa): inactive; Activity (Candida albicans): inactive; Activity (Pichia kudriavzevii): inactive; Activity (Candida parapsilosis): inactive; Activity (Candida tropicalis): inactive; Activity (Aspergillus fumigatus): inactive; Activity (Aspergillus flavus): inactive; Activity (Lichtheimia corymbifera): inactive; Activity [14]: inactive
NNC(=O)c1ccncc1 [ISONIAZID]	–	–	> 250	> 250	> 250	> 250	> 250	2 (≈ 0.274 µg/mL)	4 (≈ 0.549 µg/mL)	4 (≈ 0.549 µg/mL)	–
O=[N+]([O-])c1cc(CSc2nnc(-c3ccccc3)n2Cc2ccc(Br)cc2)cc([N+](=O)[O-])c1	2 (≈ 1.05 µg/mL)	2 (≈ 1.05 µg/mL)	250 (≈ 132 µg/mL)	250 (≈ 132 µg/mL)	2 (≈ 1.05 µg/mL)	4 (≈ 2.11 µg/mL)	4 (≈ 2.11 µg/mL)	2 (≈ 1.05 µg/mL)	4 (≈ 2.11 µg/mL)	4 (≈ 2.11 µg/mL)	–
Cc1ccc(-c2nnc(SCc3cc([N+](=O)[O-])cc([N+](=O)[O-])c3)n2Cc2ccccc2)cc1	4 (≈ 1.85 µg/mL)	4 (≈ 1.85 µg/mL)	250 (≈ 115 µg/mL)	250 (≈ 115 µg/mL)	4 (≈ 1.85 µg/mL)	4 (≈ 1.85 µg/mL)	4 (≈ 1.85 µg/mL)	4 (≈ 1.85 µg/mL)	4 (≈ 1.85 µg/mL)	4 (≈ 1.85 µg/mL)	–
O=[N+]([O-])c1ccc(-c2nnc(SCc3cc([N+](=O)[O-])cc([N+](=O)[O-])c3)n2Cc2ccccc2)cc1	4 (≈ 1.97 µg/mL)	4 (≈ 1.97 µg/mL)	250 (≈ 123 µg/mL)	250 (≈ 123 µg/mL)	2 (≈ 0.985 µg/mL)	4 (≈ 1.97 µg/mL)	4 (≈ 1.97 µg/mL)	2 (≈ 0.985 µg/mL)	4 (≈ 1.97 µg/mL)	8 (≈ 3.94 µg/mL)	–
